In series [1] the target is Histone deacetylase (Homo sapiens) (UniProt Q13547+O15379+Q9UBN7+Q92769+Q9UQL6+Q8WUI4+Q9BY41+Q96DB2+P56524+Q9UKV0+Q969S8). Description: Inhibition of Class 1 histone deacetylase in human HeLa cells assessed as induction in p21 protein expression at 3 uM incubated for 16 hrs by luciferase reporter gene assay relative to HDAC inhibitor entinostat. Type of series: cell-based. Also noted: scale not given: the % may be the effect or the level left. Background: Reporter assays use an easily measured gene product as a stand-in for the process of interest.

The test system of series [2] is Mus musculus. Description: Reactivation of SPINT2 gene expression in treatment responding human hepatocellular carcinoma patient tumor xenografted in BALB/C mouse at 100 mg/kg, po administered every other day for 4 weeks. Also noted: dose 100 mg/kg. In kind it is functional, organism-based. The gist of the method: (§1)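 Patient HCC tumor fragments (3 × 3 × 3 mm3) implanted subcutaneously in female BALB/c nu/nu mice; at ~200 (150−250) mm3 dosed orally Q2D 100 mpk in 15% Kleptose pH 4.5 tartaric buffer for about four weeks. Tumor RNA (TRIzol, DNase I) run on 22-gene qRT-PCR array, normalized to GAPDH/β-glucuronidase by ΔCt, fold change versus day 0.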

The subject of series [3] is Mus musculus. The series is described as follows: Inhibition of Class 1 histone deacetylase in treatment non-responding human hepatocellular carcinoma patient tumor xenografted in BALB/C mouse assessed as induction of histone H3 acetylation at 100 mg/kg, po administered every other day for 4 weeks by immunohistochemistry. In kind it is functional, organism-based. Also noted: dose 100 mg/kg. The gist of the method:
(§2)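 Patient-derived HCC xenografts in female nude mice given 100 mpk Q2D PO (15% Kleptose, pH 4.5 tartaric buffer); single dose on last day, tumors harvested 0 to 24 h post-dose. Paraffin sections, citrate pH 6.0 antigen retrieval, anti-Ac-H3 (Lys9) 1:200 overnight 4 °C, HRP/DAB; scored 0−3 independently by two pathologists.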

Series [4] has as its system Mus musculus. Description: Inhibition of Class 1 histone deacetylase in treatment responding human hepatocellular carcinoma patient tumor xenografted in BALB/C mouse assessed as induction of histone H3 acetylation at 100 mg/kg, po administered every other day for 4 weeks by immunohistochemistry. Type of series: functional, organism-based. Also noted: dose 100 mg/kg. An outline of the steps:
as §2
Background: Xenograft models place foreign cells or tissue in a host animal.

Series [5] concerns Mus musculus. Description: Down-regulation of CFLAR gene expression in human hepatocellular carcinoma patient tumor xenografted in BALB/C mouse at 100 mg/kg, po administered every other day for 4 weeks by […]. Type of series: functional, organism-based. Also noted: dose 100 mg/kg. The gist of the method: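 Patient-derived HCC xenografts dosed 100 mpk Q2D PO; tumor total RNA (TRIzol, DNase I treated, column-purified) run on a customized 22-gene qRT-PCR array; ΔCt against mean of GAPDH and β-glucuronidase, fold-change relative to day 0 (pre-treatment).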

Series [6] has as its system Mus musculus. The series is described as follows: Up-regulation of SDC2 gene expression in human hepatocellular carcinoma patient tumor xenografted in BALB/C mouse at 100 mg/kg, po administered every other day for 4 weeks by […]. In kind it is functional, organism-based. Also noted: dose 100 mg/kg. An outline of the steps: as §1
In series [7] the test system is Mus musculus. Description: Up-regulation of IGFBP3 gene expression in human hepatocellular carcinoma patient tumor xenografted in BALB/C mouse at 100 mg/kg, po administered every other day for 4 weeks by […]. In kind it is functional, organism-based. Also noted: dose 100 mg/kg. The gist of the method: as §1
The subject of series [8] is Mus musculus. Description: Up-regulation of SPINT2 gene expression in human hepatocellular carcinoma patient tumor xenografted in BALB/C mouse at 100 mg/kg, po administered every other day for 4 weeks by […]. In kind it is functional, organism-based. Also noted: dose 100 mg/kg. An outline of the steps: as §1
Series [9] relates to Mus musculus. Description: Up-regulation of CDH1 gene expression in human hepatocellular carcinoma patient tumor xenografted in BALB/C mouse at 100 mg/kg, po administered every other day for 4 weeks by […]. In kind it is functional, organism-based. Also noted: dose 100 mg/kg. An outline of the steps:
as §1

Series [10] has as its system Mus musculus. The series is described as follows: Up-regulation of TIMP3 gene expression in human hepatocellular carcinoma patient tumor xenografted in BALB/C mouse at 100 mg/kg, po administered every other day for 4 weeks by […]. In kind it is functional, organism-based. On the set-up: dose 100 mg/kg. An outline of the steps: as §1
Series [11] relates to Mus musculus. The series is described as follows: Up-regulation of THBS1 gene expression in human hepatocellular carcinoma patient tumor xenografted in BALB/C mouse at 100 mg/kg, po administered every other day for 4 weeks by […]. On the set-up: dose 100 mg/kg. Type of series: functional, organism-based. An outline of the steps:
as §1

In series [12] the test system is Mus musculus. Description: Up-regulation of SOCS1 gene expression in human hepatocellular carcinoma patient tumor xenografted in BALB/C mouse at 100 mg/kg, po administered every other day for 4 weeks by […]. On the set-up: dose 100 mg/kg. In kind it is functional, organism-based. An outline of the steps:
as §1

Series [13] relates to Mus musculus. The series is described as follows: Up-regulation of CTGF gene expression in human hepatocellular carcinoma patient tumor xenografted in BALB/C mouse at 100 mg/kg, po administered every other day for 4 weeks by […]. Type of series: functional, organism-based. Also noted: dose 100 mg/kg. An outline of the steps:
as §1

Another series deals with SGC-7901. Description: Induction of cell cycle arrest in human SGC7901 cells assessed as reduction in accumulation at S phase incubated for 24 hrs by flow cytometry. Type of series: functional, cell-based. An outline of the steps: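 SGC-7901 cells (1 × 10^5, about 50% confluent) treated 24 h with a concentration series; fixed in chilled 70% ethanol 1 h at 4 °C, stained 1 h at room temperature with propidium iodide (50 μg/mL) plus RNase A and 0.05% Triton X-100; analysed by flow cytometry.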
On the technique in general: Flow cytometry measures light scatter and fluorescence of single cells or particles in a stream.

A short description of series [14]: AUC in BALB/C mouse at 10 mg/kg, po or 2 mg/kg, iv by LC-MS/MS method. Type of series: ADME, organism-based, Plasma. As to conditions: BALB/C, plasma. The gist of the method:
(§3)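 Female-unspecified BALB/C nude mice (15−20 g, N = 16 per arm); iv bolus 2 mg/kg in 5% DMSO/40% PEG400/55% saline and/or oral gavage 10 mg/kg as 0.445% microcrystalline cellulose microsuspension. Blood sampled at nine (iv) or eight (po) time points into sodium heparin tubes; plasma by LC-MS/MS; noncompartmental analysis.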

Series [15] in a line: Half life in BALB/C mouse at 10 mg/kg, po or 2 mg/kg, iv by LC-MS/MS method. In kind it is ADME, organism-based. The conditions noted are these: BALB/C, in vivo. The gist of the method:
as §3

Series [16] concerns Mus musculus. Description: Cmax in BALB/C mouse at 10 mg/kg, po or 2 mg/kg, iv by LC-MS/MS method. Type of series: ADME, organism-based. As to conditions: in vivo. The gist of the method: as §3
Series [17] has as its system Mus musculus. The series is described as follows: Tmax in BALB/C mouse at 10 mg/kg, po or 2 mg/kg, iv by LC-MS/MS method. Type of series: ADME, organism-based. The conditions noted are these: in vivo. An outline of the steps: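 Single-dose PK: iv bolus 2 mg/kg in 5% DMSO/40% PEG400/55% saline and/or oral gavage 10 mg/kg as 0.445% microcrystalline cellulose microsuspension; BALB/C nude mice (15−20 g, N = 16 per arm) or male Sprague−Dawley rats (250 ± 20 g, N = 3). Blood at eight (po) or nine (iv) time points into sodium heparin, plasma by LC-MS/MS, noncompartmental analysis.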

Series [18] can be described thus: Solubility in 50 mM phosphate buffer at pH 6.5 by HPLC method. In kind it is physicochemical. An outline of the steps: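 10 mM DMSO stock dried, residue redissolved in 50 mM phosphate buffer pH 6.5, stirred 1 h and shaken 2 h, left overnight, filtered and analysed by HPLC against calibration standards of 50−500 μM diluted from the DMSO stock.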
Another series relates to SK-HEP1. In kind it is functional, Homo sapiens.
In a further series the test system is Bel-7402. In kind it is functional, Homo sapiens.
Another series relates to SMMC-7721. In kind it is functional, Homo sapiens.
The subject of a further series is BEL-7404. Description: Antitumor activity against human BEL-7404 cells xenografted in BALB/C mouse assessed as tumor growth inhibition at 50 mg/kg, po qd for 4 weeks. The conditions noted are these: BEL-7404, po, 672 h, read-out: TGI.

≈ marks a conversion by molar mass, not a printed value. Calls of active or inactive are those of the source. The calls are words filed in the database; no cut-off is given here.

What is called AUC is concentration integrated over time. Usually half-life stands for how long it takes for the measured level to halve. As a reminder, the Cmax is the peak of the concentration-time curve. Broadly, the Tmax is the time at which the peak concentration occurs. As usually defined, the solubility is the dissolved amount per volume that the medium holds.

As for `CN1C[C@H](C(=O)Nc2ccc(Cl)cc2)[C@@H](c2ccc(/C=C/C(=O)Nc3ccccc3N)cc2)C1` [listing 1 of 2 here], the Activity in series [1] was 257%; with SGC-7901, “Dose-dependent effect”. The result in the series on Mus musculus [2], in the series with Mus musculus [5], with Mus musculus [6], in the series with Mus musculus [7], with Mus musculus [10] and with Mus musculus [11] was Active. The outcome with Mus musculus [12] and with Mus musculus [13] was Active. In the series with Mus musculus [3], the inhibition entry was “inactive”. Moreover, the inhibition entry in the series with Mus musculus [4] was “Active”. Besides, the outcome in the series with Mus musculus [8] and in the series with Mus musculus [9] was inactive.

In the case of `CN1C[C@H](C(=O)Nc2ccc(Cl)cc2)[C@@H](c2ccc(/C=C/C(=O)Nc3ccccc3N)cc2F)C1` (racemic), in series [14], the AUC turned out to be 3570 ng·h/mL. Also, the half-life in series [15] was 3.4 h. The Activity in series [1] came to 130%.

In turn, `CN1C[C@@H](C(=O)Nc2ccc(Cl)cc2)[C@H](c2ccc(/C=C/C(=O)Nc3ccccc3N)cc2)C1` gave an exposure (AUC) in series [14] of 2540 ng·h/mL. In addition, in [15], the half-life was 6.2 h.

`CN1C[C@H](C(=O)Nc2ccc(Cl)cc2)[C@@H](c2ccc(/C=C/C(=O)Nc3ccccc3N)cc2)C1` [listing 2 of 2 here] showed a maximum concentration (Cmax) with Mus musculus [16] of 893 ng/mL. For the same compound, the Tmax in the series on Mus musculus [17] amounted to 0.25 h. Besides, the solubility in series [18] came to 136 µg/mL (≈ 286 µM). Besides, the results for the GI90 with SK-HEP1, in the series with Bel-7402 and with SMMC-7721 were 2500 nM, 1200 nM and 1900 nM, respectively. Also, the inhibition in vivo at 50 mg/kg in the series with BEL-7404 is greater than 60%.
